Assay results from ChEMBL document CHEMBL1121761, “Antihypertensive pyrrolo[1,2-c]quinazolines and pyrrolo[1,2-c]quinazolinones” (1981).

How the values were obtained:
Assay type in all cases: functional, Artery
[1] = system: Rattus norvegicus; test: Change in systolic blood pressure after 100 mg/kg oral administration in spontaneous hypertensive rats after 24 hr
Procedure, shortened: (§1)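 Male spontaneously hypertensive rats, four per dose, received oral doses suspended in 30% PEG 200, 10% PEG 400, 10% EtOH and 50% pH 7.50 phosphate buffer at 0.5 mL/100 g. A first dose of 100 mg/kg was followed by a second dose of 50 mg/kg. Tail-cuff systolic pressure was read before dosing and 2, 4 and 24 h after each dose. Postdose readings were compared with predose readings by paired Student's t test.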

[2] = system: Rattus norvegicus; test: Change in systolic blood pressure after 100 mg/kg oral administration in spontaneous hypertensive rats after 4 hr; procedure, shortened: as §1
[3] = system: Rattus norvegicus; test: Change in systolic blood pressure after 50 mg/kg oral administration in spontaneous hypertensive rats after 2 hr; procedure, shortened: as §1
[4] = system: Rattus norvegicus; test: Change in systolic blood pressure after 50 mg/kg oral administration in spontaneous hypertensive rats after 24 hr; procedure, shortened: as §1
[5] = system: Rattus norvegicus; test: Change in systolic blood pressure after 100 mg/kg oral administration in spontaneous hypertensive rats after 2 hr; procedure, shortened: as §1
[6] = system: Rattus norvegicus; test: Change in systolic blood pressure after 50 mg/kg oral administration in spontaneous hypertensive rats after 4 hr; procedure, shortened: as §1
[7] = system: Rattus norvegicus; test: Change in systolic blood pressure after 12.5 mg/kg oral administration in spontaneous hypertensive rats after 4 hr
Procedure, shortened: (§2)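 Reference agents were given orally to male SHR, four per dose, as a suspension in PEG 200/PEG 400/EtOH/pH 7.50 phosphate buffer vehicle at 0.5 mL/100 g. Systolic pressure was measured by tail cuff before dosing and at 2, 4 and 24 h after each dose. Predose and postdose levels were compared by paired Student's t test.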

[8] = system: Rattus norvegicus; test: Change in systolic blood pressure after 12.5 mg/kg oral administration in spontaneous hypertensive rats after 2 hr; procedure, shortened: as §2
[9] = system: Rattus norvegicus; test: Change in systolic blood pressure after 25 mg/kg oral administration in spontaneous hypertensive rats after 4 hr; procedure, shortened: as §2
[10] = system: Rattus norvegicus; test: Change in systolic blood pressure after 12.5 mg/kg oral administration in spontaneous hypertensive rats after 24 hr; procedure, shortened: as §2
[11] = system: Rattus norvegicus; test: Change in systolic blood pressure after 25 mg/kg oral administration in spontaneous hypertensive rats after 2 hr; procedure, shortened: as §2
[12] = system: Rattus norvegicus; test: Change in systolic blood pressure after 25 mg/kg oral administration in spontaneous hypertensive rats after 24 hr; procedure, shortened: as §2
[13] = system: Rattus norvegicus; test: Change in systolic blood pressure after 33 mg/kg oral administration in spontaneous hypertensive rats after 24 hr; procedure, shortened: as §2
[14] = system: Rattus norvegicus; test: Change in systolic blood pressure after 33 mg/kg oral administration in spontaneous hypertensive rats after 4 hr; procedure, shortened: as §2
[15] = system: Rattus norvegicus; test: Change in systolic blood pressure after 33 mg/kg oral administration in spontaneous hypertensive rats after 2 hr; procedure, shortened: as §2

In the case of `Cc1cc2c3ccccc3nc(O)n2c1`, the Delta blood pressure [1] is reported as 11, the Delta blood pressure [2] is reported as 39 and the Delta blood pressure [3] is reported as 46. It also gave a Delta blood pressure [4] of 35.
`CCOC(=O)c1cc2n(c1)CN(CCC#N)c1ccccc1-2` was tested, and the Delta blood pressure [1] was 1.2, the Delta blood pressure [2] was 11.3 and the Delta blood pressure [5] was 13.8. The Delta blood pressure [6] was 38 and the Delta blood pressure [3] was 33.
Compound `CCOC(=O)c1cc2c3cc(Cl)ccc3ncn2c1` has a Delta blood pressure [1] of 5, a Delta blood pressure [2] of 16.3 and a Delta blood pressure [5] of 17.5. The Delta blood pressure [6] was 31.3, the Delta blood pressure [3] was 13.8 and the Delta blood pressure [4] was 7.5.
`CCOC(=O)c1cc2c3cc(C#N)ccc3ncn2c1` gave a Delta blood pressure [1] of 20, a Delta blood pressure [2] of 20 and a Delta blood pressure [5] of 11.6. The Delta blood pressure [6] was 33, the Delta blood pressure [3] was 21.6 and the Delta blood pressure [4] was 6.6.
With `CCOC(=O)c1cc2n(c1)CN(C(=O)OCC)c1ccccc1-2` the Delta blood pressure [1] was 20, the Delta blood pressure [2] was 11.2 and the Delta blood pressure [5] was 6.2. The Delta blood pressure [6] was 42.5, the Delta blood pressure [3] was 18.7 and the Delta blood pressure [4] was 23.7.
`CCOC(=O)c1cc2c3ccccc3n(CCC#N)c(=O)n2c1` gave a Delta blood pressure [1] of 45, a Delta blood pressure [2] of 2 and a Delta blood pressure [6] of 19. For the same compound, the Delta blood pressure [4] was 59.
In the case of `CCOC(=O)c1cc2n(c1)CN(C)c1ccccc1-2`, the Delta blood pressure [1] is reported as 31, the Delta blood pressure [5] is reported as 29 and the Delta blood pressure [6] is reported as 26. For the same compound, the Delta blood pressure [4] was 6.5.
For `COc1ccc2c(c1)nc(O)n1cc(C)cc21`, the Delta blood pressure [1] was 15, the Delta blood pressure [2] was 9 and the Delta blood pressure [5] was 6. The Delta blood pressure [6] was 31, the Delta blood pressure [3] was 28 and the Delta blood pressure [4] was 12.
`CC#Cc1c(C)cc2c3ccccc3nc(O)n12.Cl` showed a Delta blood pressure [1] of 20.5, a Delta blood pressure [2] of 27 and a Delta blood pressure [6] of 30. It also gave a Delta blood pressure [4] of 42.
With `COc1cc2nc(N3CCN(C(=O)c4ccco4)CC3)nc(N)c2cc1OC` [PRAZOSIN] the Delta blood pressure [7] was 48.2, the Delta blood pressure [8] was 40 and the Delta blood pressure [9] was 76.2. For the same compound, the Delta blood pressure [10] was 13.7, the Delta blood pressure [11] was 56.2 and the Delta blood pressure [12] was 41.2.
`CC(C)NCC(O)COc1cccc2ccccc12` (configuration not stated) [PROPRANOLOL] was tested, and the Delta blood pressure [1] was 32.5, the Delta blood pressure [2] was 45 and the Delta blood pressure [13] was 51.2. It also gave a Delta blood pressure [14] of 28.7, a Delta blood pressure [15] of 27.5 and a Delta blood pressure [5] of 18.7.
